# According to ChEMBL document CHEMBL1154716, “Synthesis of some new S-triazine based chalcones and their derivatives as potent antimicrobial agents” (2010):
# The source made the active and inactive calls. The calls are words filed in the database; no cut-off is given here.
# How the values were obtained:
# Micrococcus flavus [1] = assay: Antimicrobial activity against Micrococcus flavus after 24 hrs by microdilution technique; assay type: functional
# Summary of the method: (§1)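 Broth microdilution in LB medium. Inoculum is 1.0 × 10^4 cfu per well, from a saline-adjusted suspension of 1.0 × 10^5 cfu/ml. Compounds are dissolved in DMSO. Incubated 24 h at 28 C. MIC is the lowest concentration with no visible growth under a binocular microscope. MBC is read by subculture into fresh broth for 72 h, with no growth taken as 99.5% kill. OD is read at 655 nm.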
# Micrococcus flavus [2] = assay: Antimicrobial activity against Micrococcus flavus at 10 ug/disk after 24 hrs by disk diffusion assay; assay type: functional; conditions: for zone of inhibition at 10 µg/disc: read-out: IZ
# Summary of the method: (§2)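 Disc diffusion on 4 mm filter discs. Bacteria are grown overnight in LB at 28 C, then adjusted in saline to 1.0 × 10^5 cfu/ml. The suspension is mixed into top agar over peptone agar plates. Plates are incubated 24 h at 28 C, and growth-inhibition zone diameter is measured. Streptomycin and ampicillin controls are applied from a 1 mg/ml stock. Tests are done in duplicate.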
# Enterobacter cloacae [3] = assay: Antimicrobial activity against Enterobacter cloacae at 1 umol/spot after 18 hrs by TLC-bioautographic method; assay type: functional
# Summary of the method: (§3)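 TLC bioautography. Samples are spotted on silica gel TLC plates, then sprayed with bacteria (1.0 × 10^5 cfu/ml) in tryptic soy broth. Plates are incubated 18 h at 37 C and sprayed with 3% aqueous p-iodonitrotetrazolium violet. After a further 3 h, growth is stopped with 70% EtOH. White zones on a pink background are scored as inhibition-zone diameter with standard errors.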
# Staphylococcus aureus [4] = assay: Antimicrobial activity against Staphylococcus aureus after 24 hrs by microdilution technique; assay type: functional; summary of the method: as §1
# Salmonella typhimurium [5] = assay: Antimicrobial activity against Salmonella Typhimurium at 10 ug/disk after 24 hrs by disk diffusion assay; assay type: functional, organism-based; conditions: Salmonella enterica subsp. enterica serovar Typhimurium; summary of the method: as §2
# Salmonella typhimurium [6] = assay: Antimicrobial activity against Salmonella Typhimurium at 1 umol/spot after 18 hrs by TLC-bioautographic method; assay type: functional; summary of the method: as §3
# Staphylococcus aureus [7] = assay: Antimicrobial activity against Staphylococcus aureus at 1 umol/disk after 24 hrs by disk diffusion assay; assay type: functional; summary of the method: as §2
# Bacillus cereus [8] = assay: Antimicrobial activity against Bacillus cereus at 1 umol/spot after 18 hrs by TLC-bioautographic method; assay type: functional; summary of the method: as §3
# Pseudomonas aeruginosa [9] = assay: Antimicrobial activity against Pseudomonas aeruginosa at 1 umol/spot after 18 hrs by TLC-bioautographic method; assay type: functional; summary of the method: as §3
# Staphylococcus aureus [10] = assay: Antimicrobial activity against Staphylococcus aureus at 10 ug/disk after 24 hrs by disk diffusion assay; assay type: functional; conditions: for zone of inhibition at 10 µg/disc: read-out: IZ; summary of the method: as §2
# Micrococcus flavus [11] = assay: Antimicrobial activity against Micrococcus flavus at 1 umol/spot after 18 hrs by TLC-bioautographic method; assay type: functional; summary of the method: as §3
# Micrococcus flavus [12] = assay: Antimicrobial activity against Micrococcus flavus at 1 umol/disk after 24 hrs by disk diffusion assay; assay type: functional; summary of the method: as §2
# Staphylococcus aureus [13] = assay: Antimicrobial activity against Staphylococcus aureus at 1 umol/spot after 18 hrs by TLC-bioautographic method; assay type: functional; summary of the method: as §3
# Escherichia coli [14] = assay: Antimicrobial activity against Escherichia coli at 1 umol/disk after 24 hrs by disk diffusion assay; assay type: functional; summary of the method: as §2
# Bacillus cereus [15] = assay: Antimicrobial activity against Bacillus cereus at 1 umol/disk after 24 hrs by disk diffusion assay; assay type: functional; summary of the method: as §2
# Escherichia coli [16] = assay: Antimicrobial activity against Escherichia coli at 1 umol/spot after 18 hrs by TLC-bioautographic method; assay type: functional; summary of the method: as §3
# Bacillus cereus [17] = assay: Antimicrobial activity against Bacillus cereus after 24 hrs by microdilution technique; assay type: functional; summary of the method: as §1
# Pseudomonas aeruginosa [18] = assay: Antimicrobial activity against Pseudomonas aeruginosa at 10 ug/disk after 24 hrs by disk diffusion assay; assay type: functional; conditions: for zone of inhibition at 10 µg/disc: read-out: IZ; summary of the method: as §2
# Salmonella typhimurium [19] = assay: Antimicrobial activity against Salmonella Typhimurium at 1 umol/disk after 24 hrs by disk diffusion assay; assay type: functional, organism-based; conditions: Salmonella enterica subsp. enterica serovar Typhimurium; summary of the method: as §2
# Enterobacter cloacae [20] = assay: Antimicrobial activity against Enterobacter cloacae at 10 ug/disk after 24 hrs by disk diffusion assay; assay type: functional; conditions: for zone of inhibition at 10 µg/disc: read-out: IZ; summary of the method: as §2
# Listeria monocytogenes [21] = assay: Antimicrobial activity against Listeria monocytogenes after 24 hrs by microdilution technique; assay type: functional; summary of the method: as §1
# Listeria monocytogenes [22] = assay: Antimicrobial activity against Listeria monocytogenes at 1 umol/spot after 18 hrs by TLC-bioautographic method; assay type: functional; summary of the method: as §3
# Escherichia coli [23] = assay: Antimicrobial activity against Escherichia coli after 24 hrs by microdilution technique; assay type: functional; summary of the method: as §1
# Bacillus cereus [24] = assay: Antimicrobial activity against Bacillus cereus at 10 ug/disk after 24 hrs by disk diffusion assay; assay type: functional; conditions: for zone of inhibition at 10 µg/disc: read-out: IZ; summary of the method: as §2
# Pseudomonas aeruginosa [25] = assay: Antimicrobial activity against Pseudomonas aeruginosa after 24 hrs by microdilution technique; assay type: functional; summary of the method: as §1
# Listeria monocytogenes [26] = assay: Antimicrobial activity against Listeria monocytogenes at 10 ug/disk after 24 hrs by disk diffusion assay; assay type: functional; summary of the method: as §2
# Enterobacter cloacae [27] = assay: Antimicrobial activity against Enterobacter cloacae after 24 hrs by microdilution technique; assay type: functional; summary of the method: as §1
# Enterobacter cloacae [28] = assay: Antimicrobial activity against Enterobacter cloacae at 1 umol/disk after 24 hrs by disk diffusion assay; assay type: functional; summary of the method: as §2
# Salmonella typhimurium [29] = assay: Antimicrobial activity against Salmonella Typhimurium after 24 hrs by microdilution technique; assay type: functional, Salmonella enterica subsp. enterica serovar Typhimurium; conditions: Salmonella enterica; summary of the method: as §1
# Listeria monocytogenes [30] = assay: Antimicrobial activity against Listeria monocytogenes at 1 umol/disk after 24 hrs by disk diffusion assay; assay type: functional; summary of the method: as §2
# Escherichia coli [31] = assay: Antimicrobial activity against Escherichia coli at 10 ug/disk after 24 hrs by disk diffusion assay; assay type: functional; conditions: for zone of inhibition at 10 µg/disc: read-out: IZ; summary of the method: as §2
# Pseudomonas aeruginosa [32] = assay: Antimicrobial activity against Pseudomonas aeruginosa at 1 umol/disk after 24 hrs by disk diffusion assay; assay type: functional; summary of the method: as §2
# [33] = Salmonella enterica subsp. enterica serovar Typhimurium
Compound,MBC (Micrococcus flavus [1]) [µM],MIC (Micrococcus flavus [1]) [µM],inhibition zone (IZ) (Enterobacter cloacae [3]),MBC (Staphylococcus aureus [4]) [µM],MIC (Staphylococcus aureus [4]) [µM],inhibition zone (IZ) (Salmonella typhimurium [5]),inhibition zone (IZ) (Bacillus cereus [8]),inhibition zone (IZ) (Pseudomonas aeruginosa [9]),inhibition zone (IZ) (Micrococcus flavus [11]),inhibition zone (IZ) (Micrococcus flavus [12]),inhibition zone (IZ) (Staphylococcus aureus [13]),inhibition zone (IZ) (Escherichia coli [14]),inhibition zone (IZ) (Escherichia coli [16]),MBC (Bacillus cereus [17]) [µM],MIC (Bacillus cereus [17]) [µM],inhibition zone (IZ) (Salmonella typhimurium [19]),MBC (Listeria monocytogenes [21]) [µM],MIC (Listeria monocytogenes [21]) [µM],inhibition zone (IZ) (Listeria monocytogenes [22]),MBC (Escherichia coli [23]) [µM],further results
O=C(/C=C/c1ccco1)c1ccc(Nc2nc(Nc3ccccc3)nc(Nc3ccccc3)n2)cc1,844,422,0.08 millimeter,844,422,inactive,0.07 millimeter,inactive,0.07 millimeter,0.04 millimeter,0.08 millimeter,0.04 millimeter,0.08 millimeter,422,211,inactive,844,422,0.08 millimeter,422,zone of inhibition at 10 µg/disc (Micrococcus flavus [2]): 8 mm; inhibition zone (IZ) (Salmonella typhimurium [6]; [33]): inactive; inhibition zone (IZ) (Staphylococcus aureus [7]): inactive; inhibition zone (IZ) (Staphylococcus aureus [10]): inactive; inhibition zone (IZ) (Bacillus cereus [15]): inactive; zone of inhibition at 10 µg/disc (Pseudomonas aeruginosa [18]): 6 mm; inhibition zone (IZ) (Enterobacter cloacae [20]): inactive; MIC (Escherichia coli [23]): 211 µM; inhibition zone (IZ) (Bacillus cereus [24]): inactive; MBC (Pseudomonas aeruginosa [25]): 422 µM; MIC (Pseudomonas aeruginosa [25]): 211 µM; inhibition zone (IZ) (Listeria monocytogenes [26]): inactive; MBC (Enterobacter cloacae [27]): 422 µM; MIC (Enterobacter cloacae [27]): 211 µM; inhibition zone (IZ) (Enterobacter cloacae [28]): inactive; MBC (Salmonella typhimurium [29]): 422 µM; MIC (Salmonella typhimurium [29]): 211 µM; inhibition zone (IZ) (Listeria monocytogenes [30]): inactive; zone of inhibition at 10 µg/disc (Escherichia coli [31]): 8 mm
CC1(C)S[C@@H]2[C@H](NC(=O)[C@H](N)c3ccccc3)C(=O)N2[C@H]1C(=O)O [AMPICILLIN],372,248,inactive,372,248,inactive,inactive,inactive,inactive,0.03 millimeter,inactive,0.02 millimeter,inactive,372,248,inactive,744,372,inactive,492,zone of inhibition at 10 µg/disc (Micrococcus flavus [2]): 8 mm; inhibition zone (IZ) (Salmonella typhimurium [6]; [33]): inactive; inhibition zone (IZ) (Pseudomonas aeruginosa [32]): inactive; zone of inhibition at 10 µg/disc (Staphylococcus aureus [10]): 8 mm; inhibition zone (IZ) (Pseudomonas aeruginosa [18]): inactive; zone of inhibition at 10 µg/disc (Enterobacter cloacae [20]): 6 mm; MIC (Escherichia coli [23]): 372 µM; zone of inhibition at 10 µg/disc (Bacillus cereus [24]): 10 mm; MBC (Pseudomonas aeruginosa [25]): 1240 µM; MIC (Pseudomonas aeruginosa [25]): 744 µM; inhibition zone (IZ) (Listeria monocytogenes [26]): inactive; MBC (Enterobacter cloacae [27]): 492 µM; MIC (Enterobacter cloacae [27]): 372 µM; MBC (Salmonella typhimurium [29]): 492 µM; MIC (Salmonella typhimurium [29]): 248 µM; inhibition zone (IZ) (Listeria monocytogenes [30]): inactive; zone of inhibition at 10 µg/disc (Escherichia coli [31]): 6 mm
COc1ccccc1/C=C/C(=O)c1ccc(Nc2nc(Nc3ccccc3)nc(Nc3ccccc3)n2)cc1,536,268,0.08 millimeter,268,134,inactive,0.06 millimeter,inactive,inactive,inactive,0.07 millimeter,inactive,inactive,268,134,inactive,536,268,0.08 millimeter,268,inhibition zone (IZ) (Micrococcus flavus [2]): inactive; inhibition zone (IZ) (Salmonella typhimurium [6]; [33]): inactive; inhibition zone (IZ) (Staphylococcus aureus [7]): inactive; inhibition zone (IZ) (Staphylococcus aureus [10]): inactive; inhibition zone (IZ) (Bacillus cereus [15]): inactive; zone of inhibition at 10 µg/disc (Pseudomonas aeruginosa [18]): 6 mm; inhibition zone (IZ) (Enterobacter cloacae [20]): inactive; MIC (Escherichia coli [23]): 134 µM; inhibition zone (IZ) (Bacillus cereus [24]): inactive; MBC (Pseudomonas aeruginosa [25]): 536 µM; MIC (Pseudomonas aeruginosa [25]): 268 µM; inhibition zone (IZ) (Listeria monocytogenes [26]): inactive; MBC (Enterobacter cloacae [27]): 536 µM; MIC (Enterobacter cloacae [27]): 268 µM; inhibition zone (IZ) (Enterobacter cloacae [28]): inactive; MBC (Salmonella typhimurium [29]): 536 µM; MIC (Salmonella typhimurium [29]): 268 µM; inhibition zone (IZ) (Listeria monocytogenes [30]): inactive; inhibition zone (IZ) (Escherichia coli [31]): inactive
CN[C@@H]1[C@H](O[C@H]2[C@H](O[C@H]3[C@H](O)[C@@H](O)[C@H](N=C(N)N)[C@@H](O)[C@@H]3N=C(N)N)O[C@@H](C)[C@]2(O)C=O)O[C@@H](CO)[C@H](O)[C@H]1O [STREPTOMYCIN],172,86,0.07 millimeter,344,172,inactive,0.08 millimeter,0.08 millimeter,0.05 millimeter,0.1 millimeter,0.04 millimeter,0.06 millimeter,0.06 millimeter,86,43,inactive,516,258,0.08 millimeter,344,zone of inhibition at 10 µg/disc (Micrococcus flavus [2]): 20 mm; inhibition zone (IZ) (Salmonella typhimurium [6]): 0.08 millimeter; inhibition zone (IZ) (Pseudomonas aeruginosa [32]): inactive; zone of inhibition at 10 µg/disc (Staphylococcus aureus [10]): 13 mm; inhibition zone (IZ) (Pseudomonas aeruginosa [18]): inactive; zone of inhibition at 10 µg/disc (Enterobacter cloacae [20]): 12 mm; MIC (Escherichia coli [23]): 172 µM; zone of inhibition at 10 µg/disc (Bacillus cereus [24]): 18 mm; MBC (Pseudomonas aeruginosa [25]): 344 µM; MIC (Pseudomonas aeruginosa [25]): 172 µM; inhibition zone (IZ) (Listeria monocytogenes [26]): inactive; MBC (Enterobacter cloacae [27]): 344 µM; MIC (Enterobacter cloacae [27]): 172 µM; MBC (Salmonella typhimurium [29]): 344 µM; MIC (Salmonella typhimurium [29]): 172 µM; inhibition zone (IZ) (Listeria monocytogenes [30]): inactive; zone of inhibition at 10 µg/disc (Escherichia coli [31]): 10 mm
